Activity calls are given as the source filed them. No cut-off for these calls is given here.
What was measured:
[1] = test system: Mus musculus; assay: Antinociceptive activity in sc dosed CD-1 mouse assessed as inhibition of acetic acid-induced writhing treated 30 mins prior to test followed by acetic acid challenge measured for 10 mins starting 5 mins post acetic acid challenge; assay type: functional
Method in brief: (§1)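 Male CD1 mice (30–35 g, 6–8 weeks) given compound or saline sc at 10 μL/g. […] ED50 by Litchfield–Wilcoxon from dose–response. Doses expressed as salts; ≥5 mice per group, each used once.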

[2] = test system: Mus musculus; assay: Antinociceptive activity in CD-1 mouse assessed as inhibition of acetic acid-induced writhing at […], sc treated 30 mins prior to test followed by acetic acid challenge measured for 10 mins starting 5 mins post acetic acid challenge in presence of KOP receptor antagonist nor-BNI; assay type: functional, organism-based
[3] = test system: Mus musculus; assay: Toxicity in CD-1 mouse assessed as motor impairment at 5 mg/kg, sc treated 30 mins prior to test by rotarod test; assay type: organism-based; conditions: in vivo, 0.5 h
[4] = biological target: Kappa-type opioid receptor (Homo sapiens) (UniProt P41145); assay: Agonist activity at human kappa opioid receptor expressed in CHO cell membranes after 60 mins by [35S]GTPgammaS binding assay relative to U69,593; assay type: functional
Chain of Kappa-type opioid receptor (Homo sapiens) (P41145 whole entry): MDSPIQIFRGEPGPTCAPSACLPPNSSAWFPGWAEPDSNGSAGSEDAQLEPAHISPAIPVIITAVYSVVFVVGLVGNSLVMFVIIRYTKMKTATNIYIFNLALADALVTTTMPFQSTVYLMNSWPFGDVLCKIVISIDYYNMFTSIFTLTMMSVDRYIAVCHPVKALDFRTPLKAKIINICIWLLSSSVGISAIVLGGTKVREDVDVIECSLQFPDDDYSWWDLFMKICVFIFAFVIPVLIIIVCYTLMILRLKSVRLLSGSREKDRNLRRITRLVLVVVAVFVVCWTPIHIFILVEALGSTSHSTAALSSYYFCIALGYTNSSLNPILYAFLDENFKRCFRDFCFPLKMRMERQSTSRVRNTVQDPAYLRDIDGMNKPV
Method in brief: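 Membranes (8–15 μg) from CHO cells stably expressing human KOP, in 20 mM HEPES, 10 mM MgCl2, 100 mM NaCl, pH 7.4. Incubated with 0.05 nM [35S]GTPγS, 10 μM GDP and graded compound for 60 min at 25 °C. Nonspecific binding with 10 μM GTPγS; basal binding without ligand. Filtered and counted. Efficacy given as % stimulation relative to U69,593. Duplicates, ≥3 experiments.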

[5] = test system: Mus musculus; assay: Antinociceptive activity in CD-1 mouse assessed as inhibition of acetic acid-induced writhing at 5 mg/kg, sc treated 30 mins prior to test followed by acetic acid challenge measured for 10 mins starting 5 mins post acetic acid challenge in presence of KOP receptor antagonist nor-BNI; assay type: functional, organism-based
Method in brief: (§2)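 Writhing test in male CD1 mice: nor-BNI 20 mg/kg sc given 24 h before sc test compound. Acetic acid 0.6% ip at 25 min after compound; writhes counted for 10 min. Inhibition calculated as % reduction against saline controls. ≥5 mice per group.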

[6] = test system: Mus musculus; assay: Toxicity in CD-1 mouse assessed as motor impairment at 10 to 20 mg/kg, sc treated 30 mins prior to test by rotarod test; assay type: organism-based; conditions: in vivo, 0.5 h
[7] = test system: Mus musculus; assay: Toxicity in CD-1 mouse assessed as motor impairment at […], sc treated 30 mins prior to test by rotarod test; assay type: organism-based; conditions: in vivo, 0.5 h
[8] = test system: Mus musculus; assay: Antinociceptive activity in CD-1 mouse assessed as inhibition of acetic acid-induced writhing at 1 mg/kg, sc treated 30 mins prior to test followed by acetic acid challenge measured for 10 mins starting 5 mins post acetic acid challenge in presence of KOP receptor antagonist nor-BNI; assay type: functional, organism-based; method in brief: as §2
[9] = test system: Mus musculus; assay: Toxicity in CD-1 mouse assessed as motor impairment at 15 mg/kg, sc treated 30 mins prior to test by rotarod test; assay type: organism-based; conditions: in vivo, 0.5 h
[10] = biological target: Kappa-type opioid receptor (Homo sapiens) (UniProt P41145)
[11] = test system: Mus musculus; assay: Antinociceptive activity in CD-1 mouse assessed as inhibition of acetic acid-induced writhing at 10 mg/kg, sc treated 30 mins prior to test followed by acetic acid challenge measured for 10 mins starting 5 mins post acetic acid challenge; assay type: functional, organism-based; method in brief: as §1
[12] = test system: Mus musculus; assay: In vivo antagonist activity at kappa opioid receptor in CD-1 mouse assessed as reversal of U50,488-induced inhibition of acetic acid-mediated writhing at 10 mg/kg, sc treated 15 mins prior to U50,488 measured for 10 mins starting 5 mins post acetic acid challenge; assay type: functional, organism-based
Method in brief: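 Male CD1 mice received test compound 10 mg/kg sc, then U50,488 2 mg/kg sc 15 min later. Acetic acid 0.6% ip given 25 min after U50,488 dosing; writhes counted for 10 min. Compared with saline controls. ≥5 mice per group, sc volume 10 μL/g.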

[13] = test system: Mus musculus; assay: Toxicity in CD-1 mouse assessed as motor impairment at 5 to 10 mg/kg, sc treated 30 mins prior to test by rotarod test; assay type: organism-based; conditions: in vivo, 0.5 h
[14] = test system: Mus musculus; assay: Toxicity in CD-1 mouse assessed as motor impairment at 7.5 mg/kg, sc treated 30 mins prior to test by rotarod test; assay type: organism-based; conditions: in vivo, 0.5 h

Row | SMILES | inhibition [1] | Efficacy [4] [%] | other results
1 | Oc1cccc(CCN(CCc2cccc(O)c2)CC2CC2)c1 | Dose-dependent effect | – | –
2 | Cl.Oc1cccc(CCN(CCc2ccccc2)CC2CCCCC2)c1 | Dose-dependent effect | – | inhibition [2]: inactive; Activity [3]: Non-Toxic
3 | Oc1ccc(CCN(CCc2cccc(O)c2)CC2CCCCC2)cc1 | Dose-dependent effect | 84.3 | –
4 | Oc1cccc(CCN(CCc2cccc(O)c2)CC2CCCCC2)c1 | Dose-dependent effect | 91.1 | –
5 | Oc1cccc(CCN(CCc2ccccc2)CC2CC2)c1 | Dose-dependent effect | – | inhibition [5]: inactive; Activity [6]: Non-Toxic
6 | c1ccc(CCN(CCc2ccccc2)CC2CCC2)cc1 | – | 91.9 | –
7 | Cl.Oc1cccc(CCN(CCc2ccccc2)CC2CCCC2)c1 | Dose-dependent effect | 82.8 | Activity [7]: Non-Toxic; inhibition [8]: inactive
8 | Cl.Oc1cccc(CCN(CCc2ccccc2)CC2CCC2)c1F | Dose-dependent effect | 66.1 | Activity [9]: Non-Toxic
9 | Oc1ccc(CCN(CCc2cccc(O)c2)CC2CC2)cc1 | – | – | Ke [10]: 24.3 nM; inhibition [11]: inactive; inhibition [12]: Active
10 | Oc1cccc(CCN(CCc2cccc(O)c2F)CC2CCC2)c1 | Dose-dependent effect | – | –
11 | Oc1cccc(CCN(CCc2ccccc2)CC2CCC2)c1 | – | – | Activity [13]: Non-Toxic
12 | Cl.Oc1cccc(CCN(CCc2ccccc2)CC2CCCCC2)c1F | Dose-dependent effect | 88.9 | Activity [14]: Non-Toxic
13 | Oc1ccc(CCN(CCc2cccc(O)c2)CC2CCC2)cc1 | Dose-dependent effect | – | –
14 | C=CCN(CCc1ccc(O)cc1)CCc1cccc(O)c1 | – | 29.8 | –
15 | Oc1ccc(CCN(CCc2cccc(O)c2F)CC2CCC2)cc1 | Dose-dependent effect | – | –
16 | Oc1cccc(CCN(CCc2cccc(O)c2)CC2CCC2)c1 | Dose-dependent effect | – | –
17 | CC(C)CCN(CCc1ccccc1)CCc1cccc(O)c1 | Dose-dependent effect | – | –
18 | CC(C)CCN(CCc1cccc(O)c1)CCc1cccc(O)c1 | Dose-dependent effect | – | –
19 | Oc1cccc(CCN(CCc2cccc(O)c2)CC2CCCC2)c1 | Dose-dependent effect | 80.4 | –
20 | Oc1cccc(CCN(CCc2ccccc2)Cc2ccccc2)c1 | Dose-dependent effect | 79.5 | –
